{"source": "ChEMBL document CHEMBL1125797", "about": "“Synthesis, characterization and myocardial uptake of cationic bis(arene)technetium(I) complexes” (J Med Chem, 1991)", "key": {"Rattus norvegicus [1]": {"tested_on": "Rattus norvegicus", "assay": "Biodistribution of compound in rat blood at 360 min after intravenous administration", "type": "ADME, organism-based", "conditions": "in vivo, 6 h", "outline": "(§1)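 Time course in Sprague-Dawley rats after lateral tail-vein injection of the 99mTc complex in normal saline (~12.5 μCi/mL) at ~25 μCi/kg. Tissues were sampled at the stated times, washed with saline, blotted, weighed and γ-counted to give percent injected dose per g. Values are averages of male and female rats.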"}, "Rattus norvegicus [2]": {"tested_on": "Rattus norvegicus", "assay": "Biodistribution of compound in rat eye at 90 min after intravenous administration", "type": "ADME, organism-based", "conditions": "in vivo, 1.5 h", "outline": "as §1"}, "Rattus norvegicus [3]": {"tested_on": "Rattus norvegicus", "assay": "Biodistribution of compound in rat muscle at 45 min after intravenous administration", "type": "ADME, organism-based, Muscle tissue", "conditions": "in vivo, 0.75 h", "outline": "(§2)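 Rats received the 99mTc complex in normal saline (~12.5 μCi/mL) by lateral tail vein injection at ~25 μCi/kg and were killed by cervical dislocation at the stated time. Tissues were washed with saline, blotted, weighed and γ-counted to give percent injected dose/g. Time-course values are averages of male and female rats.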"}, "Rattus norvegicus [4]": {"tested_on": "Rattus norvegicus", "assay": "Biodistribution of compound in rat bone marrow at 1440 min after intravenous administration", "type": "ADME, organism-based", "conditions": "in vivo, 24 h", "outline": "as §1"}, "Rattus norvegicus [5]": {"tested_on": "Rattus norvegicus", "assay": "Biodistribution of compound in rat kidney at 180 min after intravenous administration", "type": "ADME, organism-based", "conditions": "in vivo, 3 h", "outline": "as §1"}, "Rattus norvegicus [6]": {"tested_on": "Rattus norvegicus", "assay": "Biodistribution of compound in rat muscle at 90 min after intravenous administration", "type": "ADME, organism-based, Muscle tissue", "conditions": "in vivo, 1.5 h", "outline": "as §2"}, "Rattus norvegicus [7]": {"tested_on": "Rattus norvegicus", "assay": "Biodistribution of compound in rat lungs at 90 min after intravenous administration", "type": "ADME, organism-based, Lung", "conditions": "in vivo, 1.5 h", "outline": "as §2"}, "Rattus norvegicus [8]": {"tested_on": "Rattus norvegicus", "assay": "Biodistribution of compound in rat kidney after 5 min of administration.", "type": "ADME, organism-based", "conditions": "in vivo", "outline": "(§3)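 Female Sprague-Dawley rats (150–200 g) received the complex in normal saline (~12.5 μCi/mL) through a lateral tail vein at ~25 μCi/kg. Rats were killed by cervical dislocation 5 min after injection. Tissues were washed with saline, blotted, weighed and γ-counted to give percent injected dose/g tissue.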"}, "Rattus norvegicus [9]": {"tested_on": "Rattus norvegicus", "assay": "Biodistribution of compound in rat blood at 5 min after intravenous administration", "type": "ADME, organism-based", "conditions": "in vivo", "outline": "as §1"}, "Rattus norvegicus [10]": {"tested_on": "Rattus norvegicus", "assay": "Biodistribution of compound in rat gonads at 90 min after intravenous administration", "type": "ADME, organism-based, Gonad", "conditions": "in vivo, 1.5 h", "outline": "as §1"}, "Rattus norvegicus [11]": {"tested_on": "Rattus norvegicus", "assay": "Biodistribution of compound in rat bone marrow at 360 min after intravenous administration", "type": "ADME, organism-based", "conditions": "in vivo, 6 h", "outline": "as §1"}, "Rattus norvegicus [12]": {"tested_on": "Rattus norvegicus", "assay": "Biodistribution of compound in rat kidney at 1440 min after intravenous administration", "type": "ADME, organism-based", "conditions": "in vivo, 24 h", "outline": "as §1"}, "Rattus norvegicus [13]": {"tested_on": "Rattus norvegicus", "assay": "Biodistribution of compound in rat blood after 5 min of administration.", "type": "ADME, organism-based", "conditions": "in vivo", "outline": "as §3"}, "Rattus norvegicus [14]": {"tested_on": "Rattus norvegicus", "assay": "Biodistribution of compound in rat brain after 5 min of administration", "type": "ADME, organism-based", "conditions": "in vivo"}, "Rattus norvegicus [15]": {"tested_on": "Rattus norvegicus", "assay": "Biodistribution of compound in rat lung after 5 min of administration.", "type": "ADME, organism-based", "conditions": "in vivo", "outline": "as §3"}, "Rattus norvegicus [16]": {"tested_on": "Rattus norvegicus", "assay": "Biodistribution of compound in rat urine at 1440 min after intravenous administration", "type": "ADME, organism-based", "conditions": "in vivo, 24 h", "outline": "as §2"}, "Rattus norvegicus [17]": {"tested_on": "Rattus norvegicus", "assay": "Biodistribution of compound in rat lungs at 180 min after intravenous administration", "type": "ADME, organism-based, Lung", "conditions": "in vivo, 3 h", "outline": "as §2"}, "Rattus norvegicus [18]": {"tested_on": "Rattus norvegicus", "assay": "Biodistribution of compound in rat heart at 180 min after intravenous administration", "type": "ADME, organism-based", "conditions": "in vivo, 3 h", "outline": "as §1"}, "Rattus norvegicus [19]": {"tested_on": "Rattus norvegicus", "assay": "Biodistribution of compound in rat heart at 360 min after intravenous administration", "type": "ADME, organism-based", "conditions": "in vivo, 6 h", "outline": "as §1"}, "Rattus norvegicus [20]": {"tested_on": "Rattus norvegicus", "assay": "Biodistribution of compound in rat liver at 45 min after intravenous administration", "type": "ADME, organism-based", "conditions": "in vivo, 0.75 h", "outline": "as §2"}, "Rattus norvegicus [21]": {"tested_on": "Rattus norvegicus", "assay": "Biodistribution of compound in rat kidney at 90 min after intravenous administration", "type": "ADME, organism-based", "conditions": "in vivo, 1.5 h", "outline": "as §1"}, "Rattus norvegicus [22]": {"tested_on": "Rattus norvegicus", "assay": "Biodistribution of compound in rat eye at 5 min after intravenous administration", "type": "ADME, organism-based", "conditions": "in vivo", "outline": "as §1"}, "Rattus norvegicus [23]": {"tested_on": "Rattus norvegicus", "assay": "Biodistribution of compound in rat bone at 45 min after intravenous administration", "type": "ADME, organism-based, Bone element", "conditions": "in vivo, 0.75 h", "outline": "as §1"}, "Rattus norvegicus [24]": {"tested_on": "Rattus norvegicus", "assay": "Biodistribution of compound in rat liver at 180 min after intravenous administration", "type": "ADME, organism-based", "conditions": "in vivo, 3 h", "outline": "as §1"}, "Rattus norvegicus [25]": {"tested_on": "Rattus norvegicus", "assay": "Biodistribution of compound in rat eye at 45 min after intravenous administration", "type": "ADME, organism-based", "conditions": "in vivo, 0.75 h", "outline": "as §1"}, "Rattus norvegicus [26]": {"tested_on": "Rattus norvegicus", "assay": "Biodistribution of compound in rat heart at 90 min after intravenous administration", "type": "ADME, organism-based", "conditions": "in vivo, 1.5 h", "outline": "as §1"}, "Rattus norvegicus [27]": {"tested_on": "Rattus norvegicus", "assay": "Biodistribution of compound in rat bone at 180 min after intravenous administration", "type": "ADME, organism-based, Bone element", "conditions": "in vivo, 3 h", "outline": "as §1"}, "Rattus norvegicus [28]": {"tested_on": "Rattus norvegicus", "assay": "Biodistribution of compound in rat bone at 1440 min after intravenous administration", "type": "ADME, organism-based, Bone element", "conditions": "in vivo, 24 h", "outline": "as §1"}, "Rattus norvegicus [29]": {"tested_on": "Rattus norvegicus", "assay": "Biodistribution of compound in rat blood at 180 min after intravenous administration", "type": "ADME, organism-based", "conditions": "in vivo, 3 h", "outline": "as §1"}, "Rattus norvegicus [30]": {"tested_on": "Rattus norvegicus", "assay": "Biodistribution of compound in rat liver at 5 min after intravenous administration", "type": "ADME, organism-based", "conditions": "in vivo", "outline": "as §2"}, "Rattus norvegicus [31]": {"tested_on": "Rattus norvegicus", "assay": "Biodistribution of compound in rat lungs at 5 min after intravenous administration", "type": "ADME, organism-based, Lung", "conditions": "in vivo", "outline": "as §2"}, "Rattus norvegicus [32]": {"tested_on": "Rattus norvegicus", "assay": "Biodistribution of compound in rat gonads at 45 min after intravenous administration", "type": "ADME, organism-based, Gonad", "conditions": "in vivo, 0.75 h", "outline": "as §1"}, "Rattus norvegicus [33]": {"tested_on": "Rattus norvegicus", "assay": "Biodistribution of compound in rat heart at 45 min after intravenous administration", "type": "ADME, organism-based", "conditions": "in vivo, 0.75 h", "outline": "as §1"}, "[34]": {"assay": "Biodistribution of compound in rat muscle after 5 min of administration.", "type": "ADME, organism-based, Muscle tissue", "conditions": "in vivo", "outline": "as §3"}, "Rattus norvegicus [35]": {"tested_on": "Rattus norvegicus", "assay": "Biodistribution of compound in rat bone marrow at 45 min after intravenous administration", "type": "ADME, organism-based", "conditions": "in vivo, 0.75 h", "outline": "as §1"}}, "data": [{"substance": "Bis(1,2,3,5-tetramethylbenzene)technetium", "values": [{"measurement": "Dose/ml", "setting": "Rattus norvegicus [1]", "value": 0.15, "unit": "% dose"}, {"measurement": "Dose/g", "setting": "Rattus norvegicus [2]", "value": 0.021, "unit": "% dose"}, {"measurement": "Dose/g", "setting": "Rattus norvegicus [3]", "value": 30, "unit": "% dose/organ"}, {"measurement": "Dose/g", "setting": "Rattus norvegicus [4]", "value": 0.1, "unit": "% dose/organ"}, {"measurement": "Dose/g", "setting": "Rattus norvegicus [5]", "value": 2, "unit": "% dose"}, {"measurement": "Dose/g", "setting": "Rattus norvegicus [6]", "value": 42, "unit": "% dose/organ"}, {"measurement": "Dose/g", "setting": "Rattus norvegicus [7]", "value": 1.17, "unit": "% dose/organ"}, {"measurement": "Dose/g", "setting": "Rattus norvegicus [8]", "value": 6.7, "unit": "%"}, {"measurement": "Dose/ml", "setting": "Rattus norvegicus [9]", "value": 1.06, "unit": "% dose"}, {"measurement": "Dose/g", "setting": "Rattus norvegicus [10]", "value": 0.074, "unit": "% dose"}, {"measurement": "Dose/g", "setting": "Rattus norvegicus [11]", "value": 0.11, "unit": "% dose/organ"}, {"measurement": "Dose/g", "setting": "Rattus norvegicus [12]", "value": 0.2, "unit": "% dose"}, {"measurement": "Dose/g", "setting": "Rattus norvegicus [13]", "value": 0.1, "unit": "%"}, {"measurement": "Dose/g", "setting": "Rattus norvegicus [14]", "value": 0.02, "unit": "%"}, {"measurement": "Dose/g", "setting": "Rattus norvegicus [15]", "value": 1.3, "unit": "%"}, {"measurement": "Dose/ml", "setting": "Rattus norvegicus [16]", "value": 20, "unit": "% dose"}, {"measurement": "Dose/g", "setting": "Rattus norvegicus [17]", "value": 0.81, "unit": "% dose/organ"}, {"measurement": "Dose/g", "setting": "Rattus norvegicus [18]", "value": 2.44, "unit": "% dose"}, {"measurement": "Dose/g", "setting": "Rattus norvegicus [19]", "value": 2.81, "unit": "% dose"}, {"measurement": "Dose/g", "setting": "Rattus norvegicus [20]", "value": 4, "unit": "% dose"}, {"measurement": "Dose/g", "setting": "Rattus norvegicus [21]", "value": 3.9, "unit": "% dose/organ"}, {"measurement": "Dose/g", "setting": "Rattus norvegicus [22]", "value": 0.03, "unit": "% dose"}, {"measurement": "Dose/g", "setting": "Rattus norvegicus [23]", "value": 2.6, "unit": "% dose/organ"}, {"measurement": "Dose/g", "setting": "Rattus norvegicus [24]", "value": 1, "unit": "% dose/organ"}, {"measurement": "Dose/g", "setting": "Rattus norvegicus [25]", "value": 0.023, "unit": "% dose"}, {"measurement": "Dose/g", "setting": "Rattus norvegicus [26]", "value": 2.78, "unit": "% dose"}, {"measurement": "Dose/g", "setting": "Rattus norvegicus [27]", "value": 2.2, "unit": "% dose/organ"}, {"measurement": "Dose/g", "setting": "Rattus norvegicus [28]", "value": 1.7, "unit": "% dose/organ"}, {"measurement": "Dose/ml", "setting": "Rattus norvegicus [29]", "value": 0.19, "unit": "% dose"}, {"measurement": "Dose/g", "setting": "Rattus norvegicus [30]", "value": 5.6, "unit": "% dose/organ"}, {"measurement": "Dose/g", "setting": "Rattus norvegicus [31]", "value": 1.4, "unit": "% dose/organ"}, {"measurement": "Dose/g", "setting": "Rattus norvegicus [32]", "value": 0.089, "unit": "% dose"}, {"measurement": "Dose/g", "setting": "Rattus norvegicus [33]", "value": 2.83, "unit": "% dose"}, {"measurement": "Dose/g", "setting": "[34]", "value": 0.61, "unit": "%"}, {"measurement": "Dose/g", "setting": "Rattus norvegicus [35]", "value": 0.24, "unit": "% dose/organ"}]}]}
